Data on 95 compounds can be found in ChEMBL document CHEMBL4513216, “Probing the Open Global Health Chemical Diversity Library for Multistage-Active Starting Points for Next-Generation Antimalarials” (ACS Infect Dis, 2020).

A short description of this series: Toxicity liver stage against HepG2, at 10uM. The note with it: human, HepG2-A16-CD81EGFP cells; read-out: INHIBITION
Further details: test concentration 10 uM, cell line HepG2-A16-CD81EGFP. Type of series: cell-based. The procedure, abridged: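 Uninfected HepG2-A16-CD81EGFP cells, 3 × 10^3 per well, 1536-well, plated on prespotted compound at 10 μM final, parasite-free screening media added to match infected plates; puromycin 10 μM positive, DMSO 0.5% negative; run in parallel with 48 h PbLuc assay at 37 °C, 5% CO2; viability by CellTiter-Glo luminescence, normalized to controls.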
For `Cc1ccn(-c2ccnc(N3CCSCC3)n2)n1`, the cytotoxicity at 10 µM is 9.87%.
Take `Cc1cccc(CN2C(=O)CC[C@@H]3[C@H]2CCN3Cc2cccnc2)n1`: the cytotoxicity at 10 µM is -74.6%.
Turning to `CC(Cc1ccccc1F)C(=O)Nc1cccc(OCC(N)=O)c1` (stereo not given), the cytotoxicity at 10 µM was -1.34%.
Take `COCCNC(=O)CCNc1cc(C)nc(-c2ccncc2)n1`: the cytotoxicity at 10 µM was -1.26%.
As to `COCCN1CCN(CC(C)(O)c2cccc(C(F)(F)F)c2)CC1` (stereo not given), the cytotoxicity at 10 µM was -24.2%.
As for `Cc1ccccc1N1CCN(C(=O)Cc2ccc3c(c2)OCO3)CC1=O`, the figure is 6.17%; as for `O=c1c(-c2ccnc(N3CCC[C@H]3CO)n2)cnc2sccn12`, -6.3%.
For `CC(C)CN1C[C@@H](C(=O)O)C[C@@H](C(=O)NCc2ccncc2)C1`, the cytotoxicity at 10 µM is -147%.
As for `CCNc1cc2c(nn1)CCN(C(=O)c1ccnc(-n3ccnc3)c1)C2`, the figure is -3.01%; as for `COCc1nc(Cn2c(C)cc(C(F)(F)F)cc2=O)no1`, -2.74%.
With `CCn1ccnc1CN1CCCN(C(=O)C2(C#N)CCCCC2)CC1`, the cytotoxicity at 10 µM stood at 3.75%.
For the compound `Cc1cc(F)ccc1C(=O)N1C[C@@H]2COC[C@]2(CN(C)C)C1`, the cytotoxicity at 10 µM was -142%.
Take `Cc1nc2c(Nc3ccc(C#N)cc3)nc(N)nc2n1C`: the cytotoxicity at 10 µM was 1.88%.
Take `Cc1cc(N(C)Cc2ncc[nH]2)nc(-c2ccccc2)n1`: the cytotoxicity at 10 µM is 1.68%.
As to `COc1c(C2CCCN2CC(=O)Nc2nc(C)cs2)c(C)nn1C` (stereo not given), the cytotoxicity at 10 µM is -6.76%.
As for `CS(=O)(=O)Nc1cnn(Cc2cccc(Cl)c2)c1`, the figure is -2.44%; as for `CC(=O)N1CCC(Cc2nccnc2-c2c(C)n[nH]c2C)C1` (stereo not given), 10.7%; as for `O=C(NCC(O)c1cccc(F)c1)c1sccc1OC(F)F` (stereo not given), 0.547%.
The value for `O=C(CC1CC1)N1CCCn2c(nnc2Cn2cccc2)C1` was 10.7%.
With `Cc1cc(C(=O)N2CCN(C(=O)CC(C)C)[C@@H]3CS(=O)(=O)C[C@@H]32)no1`, the cytotoxicity at 10 µM is -5.45%.
The value for `COc1ccc(-c2nc(CCNC(=O)NC3CCC(O)CC3)co2)cc1` (stereo not given) was 7.66%; that for `O=C(c1ccc(N2CCCC2)nn1)N1CCCC(n2cccn2)C1` (stereo not given) was -5.58%; that for `FC1(F)CCNCC12CCN(c1ccccn1)C2` (stereo not given) was -0.31%.
As for `CC(C)(C)C(O)CN1CCN(C(=O)c2cccc3[nH]ncc23)CC1` (stereo not given), the figure is 5.93%.
With `CNC(=O)CN1CCC(NC2CSCCc3ccccc32)CC1` (stereo not given), the cytotoxicity at 10 µM is -4.28%.
Take `CSc1ncccc1C(=O)N1C[C@@H]2CC[C@H]1CN(C(=O)N(C)C)C2`: the cytotoxicity at 10 µM turned out to be 1.71%.
As for `Nc1ccnc(C(=O)N2CCCC3(CCC(=O)N(C4CCCC4)C3)C2)c1` (stereo not given), the figure is -19.8%; as for `CCN(C)CC1CCN(C(=O)NCCC2Cc3ccccc3C2)C1` (stereo not given), 0.458%.
As for `COCCN(C)c1ccc(NCc2cccnc2)nc1`, the figure is -9.9%; as for `CCn1ccnc1CN1CCCC(N(C)CCc2ccccc2)C1` (stereo not given), 2.88%; as for `CC(C)(C)c1cc(C(=O)N2CCOC(c3cnccn3)C2)[nH]n1` (stereo not given), 2.02%.
For the compound `CNS(=O)(=O)c1ccc(C(=O)N2CCCC2Cc2ccccc2)o1` (stereo not given), the cytotoxicity at 10 µM was -8.53%.
Consider `NCCc1n[nH]c(=O)n1-c1cccc(Cl)c1Cl`, for which the cytotoxicity at 10 µM is -2.38%.
For `CCN1Cc2cc(OC)ccc2N(CC(C)(C)O)CCC1=O`, the cytotoxicity at 10 µM is -12.2%.
For the compound `O=C(c1ccc(-c2cnco2)cc1)N1CCC(Nc2cccnn2)CC1`, the cytotoxicity at 10 µM is -0.692%.
Turning to `CCCC1(CO)CCCN(C(=O)CCCn2nc(C)cc2C)C1` (stereo not given), the cytotoxicity at 10 µM was -9.53%.
As for `CCSc1ncc(CN(Cc2cnn(C)c2)CC(C)C)cn1`, the cytotoxicity at 10 µM was -7.53%.
Turning to `NC(=O)c1ccc(CN2CCCC(N3CCCCCC3)C2)cc1` (stereo not given), the cytotoxicity at 10 µM is -6.46%.
Consider `CC(C)c1nnc2n1CCN(Cc1csc(CC(=O)N(C)C)n1)C2`, for which the cytotoxicity at 10 µM is -15.9%.
Regarding `c1cncc(COCc2cncc3c2CCN(Cc2ccoc2)C3)c1`, the cytotoxicity at 10 µM was -109%.
With `Cc1oc(C(=O)O)cc1S(=O)(=O)Nc1ccc(Cl)cc1F`, the cytotoxicity at 10 µM is -0.354%.
Regarding `Cc1cccc(CN(Cc2ccccc2)Cc2nccs2)n1`, the cytotoxicity at 10 µM came out at 12.4%.
The value for `CN1C(=O)CC(c2cnn(C)c2)C12CCN(C(=O)c1ccncc1)CC2` (stereo not given) was -84.4%.
The value for `COCCN1CCCc2sc(C(=O)Nc3ccc(C)nc3)nc21` was 5.92%; that for `O=c1c2sccc2nc2n1CCN(Cc1ccc(F)c(F)c1)CC2` was -26%; that for `Cc1nnc(NC(=O)C(C)n2ncc(Br)c2C)s1` (stereo not given) was 1.81%.
The value for `CCN(CC)c1nc2ccsc2c(=O)n1CCC(=O)NCc1cccs1` was -5.27%; that for `c1ccc(CN2CCOC[C@H]2c2nc(-c3ccncc3)c[nH]2)nc1` was -0.501%; that for `CC(C)C(CNC(=O)Nc1cn[nH]c1)N1CCOCC1` (stereo not given) was -6.83%.
For `NC(=O)C1CCN(CCCc2ccc(C(F)(F)F)cc2)CC1`, the cytotoxicity at 10 µM is -0.85%.
As for `Cc1cnn(CC2CN(Cc3ccc(-n4cccn4)cc3)CCO2)c1` (stereo not given), the figure is -0.674%.
As for `COCCC1(C(=O)O)CCCN(c2cc(C)c3ccccc3n2)C1` (stereo not given), the cytotoxicity at 10 µM is -38.7%.
For the compound `CC(C)Nc1nc2c(cc1C(=O)NCC1CC1)CCNCC2`, the cytotoxicity at 10 µM was -5.42%.
On to `c1cc(C2CCN(c3ncnc4c3CCNCC4)CC2)ccn1`, for which the cytotoxicity at 10 µM is 8.33%.
Consider `Cc1cc(C(=O)N2C[C@@H]3C(CN(C)CCc4ccccn4)[C@@H]3C2)c(C)o1` (stereo not given in full), for which the cytotoxicity at 10 µM was -50.1%.
Regarding `Cc1ccccc1N1CCN(C(=O)CCc2nncn2C)C(C)C1` (stereo not given), the cytotoxicity at 10 µM stood at 3.34%.
The value for `COc1ccccc1OCC(=O)NCC(C)(O)C1CC1` (stereo not given) was -0.419%.
Turning to `c1ccc(CO[C@H]2CC[C@H]3[C@H]2OCCN3Cc2nccs2)nc1`, the cytotoxicity at 10 µM was 5.83%.
On to `O=C(O)c1cnc(N2CCC(c3nccn3CC3CC3)CC2)c(Cl)c1`, for which the cytotoxicity at 10 µM was -9.98%.
As for `CC(=O)N1CCC2(CCN(CC3CCCCC3)C2)CC1`, the figure is 2.05%.
As for `CCOC1CC2(CCN(c3cnccn3)CC2)c2ccccc21` (stereo not given), the figure is 5.54%.
In the case of `Cc1noc(CCNC(=O)NCC(=O)NCc2ccccc2)n1`, the cytotoxicity at 10 µM turned out to be 5.24%.
As for `CCc1c(C)[nH]c(C2(N)CCCCC2)nc1=O`, the figure is -3.47%; as for `O=C(NC1CC1)c1cn(C2CCN(c3cc(C4CC4)ncn3)CC2)nn1`, 27.8%.
Regarding `Cn1cnnc1CN1CCC2(CCC(=O)N(Cc3ccccc3)C2)CC1`, the cytotoxicity at 10 µM was determined as 7.8%.
The value for `Cn1cc(NC(=O)Cc2ccccc2Br)cc1C(N)=O` was -1%; that for `CSCCCN1C[C@H](NC(=O)c2cc(C3CC3)on2)[C@@H](C2CC2)C1` was 2.72%.
For `CC(=O)N1CCN(C(=O)NCc2cccnc2OC(C)C)CC1`, the cytotoxicity at 10 µM was -17.5%.
As for `Cc1cc(Cn2cc(C#N)c(=O)c3ccccc32)on1`, the cytotoxicity at 10 µM worked out at 8.83%.
On to `O=C(c1ccc2c(c1)CCC2)N1CCN(c2ccc(Cl)cn2)CC1`, for which the cytotoxicity at 10 µM was -2.27%.
The value for `COC(=O)N1CCc2ccccc2C1C(=O)NCc1cccs1` (stereo not given) was -0.634%; that for `CCn1nc(C)c2nc(C(C)C)nc(NCc3ccccn3)c21` was 7.09%; that for `Cn1nccc1C(=O)N1CCC2(CC1)COC(COc1ccccn1)C2` (stereo not given) was -7.18%.
For the compound `O=C(CC1CC1)N1C[C@@H]2CCN(c3cccnc3)C[C@@H]2C1`, the cytotoxicity at 10 µM came out at 4.62%.
For the compound `c1c(CN2CCOCC2)nc2n1CCN(CC1CC1)C2`, the cytotoxicity at 10 µM was determined as 2.73%.
The value for `CNS(=O)(=O)CCNc1cc(C)nc2cc(C)nn12` was 6.95%.
Turning to `CC(=O)N1CCS(=O)(=O)[C@@H]2CCN(CC(C)C)CC[C@@H]21`, the cytotoxicity at 10 µM is -142%.
`O=C(O)c1ccccc1C1CCN(Cc2ccc(-c3cc[nH]n3)o2)C1` (stereo not given): the cytotoxicity at 10 µM is -10.2%.
As for `CCc1csc(C2CCCN(C(=O)c3ccco3)C2)n1` (stereo not given), the figure is 2.56%.
As to `CN1CCC(N(Cc2ccncc2)Cc2nc3c(s2)CCCC3)CC1`, the cytotoxicity at 10 µM was -2.56%.
With `Cc1cc(C(=O)N2CCCC3(CNC(=O)O3)C2)c2c(C)nn(C)c2n1` (stereo not given), the cytotoxicity at 10 µM was determined as 10.8%.
Regarding `CCn1c(SCC(N)=O)nnc1-c1csc2c1CCCC2`, the cytotoxicity at 10 µM came to 16%.
Turning to `Cc1ccc(C(=O)N2C[C@@H](OCc3cccnc3)[C@H]3OCCC[C@H]32)o1`, the cytotoxicity at 10 µM came out at 4.74%.
In the case of `Cc1ccc(-c2ccnc(N3CCC4(CC3)CNC(=O)C4)n2)c(C)n1`, the cytotoxicity at 10 µM is -5.3%.
With `Cc1nc(CN(C)C2CCCN(c3cccnn3)C2)oc1C` (stereo not given), the cytotoxicity at 10 µM is -12.4%.
As for `CN(Cc1cnn(C)c1)C(=O)NCC1CCS(=O)(=O)C1` (stereo not given), the figure is 10.3%; as for `Cc1ccc(CNC(=O)N2CCN(Cc3ccsc3)CC2)n1C`, 9.58%.
As for `CCc1nnc(C(C)N2CCCN(C(=O)OCC(C)C)CC2)o1` (stereo not given), the figure is 4.96%; as for `CC(C)NC(=O)N1CCN(S(=O)(=O)C2CC2)CC2(CC(=O)N(C)C2)C1` (stereo not given), 1.11%; as for `COCC1CN(C(=O)C2=CCCCC2)Cc2cnn(CC3CC3)c21` (stereo not given), 3.46%.
The value for `Cc1ccn(CCNc2ncnc3c2CCN(S(C)(=O)=O)CC3)n1` was -3.03%; that for `COCC(=O)N1CC[C@@H](OCC2CC2)[C@@H]1Cc1cccnc1` was -4.92%.
On to `Cc1cnc(N2CC[C@@H]3OC(COCC(=O)N(C)C)CC[C@@H]32)nc1` (stereo not given in full), for which the cytotoxicity at 10 µM came out at 7.98%.
For the compound `COC(=O)[C@@H]1Cc2ncn(C(C)C)c2CN1S(=O)(=O)Cc1ccccc1`, the cytotoxicity at 10 µM was -2.51%.
The value for `COC(=O)c1cccc(C(=O)N(C)Cc2cccc(O)c2)c1` was 9.85%.
